For orientation: pIC50 means the IC50 on a negative log10 scale, so that one unit is a factor of ten. A higher pIC50 goes with a low IC50.

40 molecules from ChEMBL document CHEMBL2034949, “Small Molecule Inhibitors of Regulator of G Protein Signalling (RGS) Proteins” (ACS Med Chem Lett, 2012) can be followed below.

A short description of data set [1]: Selectivity ratio of IC50 for RGS8 to IC50 RGS4.
Data set [2] in a line: Aqueous solubility of the compound at 500 uM. The data set is classed as physicochemical. As to conditions: buffer.
Data set [3] concerns the target Muscarinic acetylcholine receptor M3 (Homo sapiens) (UniProt P20309). The data set can be described thus: Activity at human muscarinic M3 receptor expressed in HEK293T cells assessed as increase in carbachol-induced intracellular calcium level at 10 uM after 30 to 45 mins by fluorimetry. Particulars: HEK-293T. In kind it is functional, cell-based. In a few lines:
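HEK-293 cells stably expressing human M3 muscarinic receptor, plated overnight, loaded with Fluo4-NW for 30 min at 37 °C. Compound added at 10 uM final in 1% DMSO; baseline fluorescence read after 30-45 min, then carbachol injected (10 nM final). Intracellular Ca++ rise expressed as percent of baseline; triplicate determinations, DMSO control n=16.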

For data set [4], the target named is Regulator of G-protein signaling 4 (Homo sapiens, UniProt P49798). The data set can be described thus: Inhibition of RGS4 interaction with Galpha0 protein by flow cytometry protein interaction assay. In a few lines:
(§1)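 Inhibition of Gαo binding to RGS4 or RGS8. IC50 taken as the average of two independent experiments.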

Data set [5] deals with T1, Regulator of G-protein signaling 8 (Homo sapiens, UniProt P57771).
T1 sequence (P57771 whole entry): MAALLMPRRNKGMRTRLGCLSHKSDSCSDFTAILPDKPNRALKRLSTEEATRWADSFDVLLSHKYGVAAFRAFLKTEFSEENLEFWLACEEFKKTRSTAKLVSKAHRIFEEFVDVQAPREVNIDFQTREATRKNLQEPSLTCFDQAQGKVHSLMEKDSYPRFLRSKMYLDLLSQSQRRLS
The data set can be described thus: Inhibition of RGS8 interaction with Galpha0 protein by flow cytometry protein interaction assay. The method in brief: as §1
(In general: Flow cytometry measures light scatter and fluorescence of single cells or particles in a stream.)

Each structure is given as a SMILES string. pIC50: −log10 of the molar value. Activity calls are given as the source filed them. The calls are words filed in the database; no cut-off is given here.

Sequence of Muscarinic acetylcholine receptor M3 (Homo sapiens) (P20309 whole entry, looked up): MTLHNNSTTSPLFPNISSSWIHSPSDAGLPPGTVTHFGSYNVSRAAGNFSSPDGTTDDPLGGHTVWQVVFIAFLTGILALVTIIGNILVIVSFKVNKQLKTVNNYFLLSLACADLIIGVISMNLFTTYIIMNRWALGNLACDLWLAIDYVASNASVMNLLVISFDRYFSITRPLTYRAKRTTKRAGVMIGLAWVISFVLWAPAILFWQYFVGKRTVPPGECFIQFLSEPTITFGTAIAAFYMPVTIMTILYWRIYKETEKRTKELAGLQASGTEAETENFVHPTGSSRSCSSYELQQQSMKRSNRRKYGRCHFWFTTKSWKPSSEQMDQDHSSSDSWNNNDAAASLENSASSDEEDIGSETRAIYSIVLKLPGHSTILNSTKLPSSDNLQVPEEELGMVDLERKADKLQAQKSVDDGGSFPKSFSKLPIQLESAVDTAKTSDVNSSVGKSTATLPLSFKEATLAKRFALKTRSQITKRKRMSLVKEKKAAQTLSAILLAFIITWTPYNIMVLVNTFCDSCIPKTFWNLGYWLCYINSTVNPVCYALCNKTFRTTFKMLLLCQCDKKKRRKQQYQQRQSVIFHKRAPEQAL
Sequence of Regulator of G-protein signaling 4 (P49798 whole entry): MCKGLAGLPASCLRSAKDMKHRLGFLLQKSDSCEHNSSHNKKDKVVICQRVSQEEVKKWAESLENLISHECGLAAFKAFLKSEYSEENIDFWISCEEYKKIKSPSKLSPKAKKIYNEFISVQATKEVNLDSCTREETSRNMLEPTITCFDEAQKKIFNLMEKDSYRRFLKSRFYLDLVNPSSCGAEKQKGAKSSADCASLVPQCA

For `Cc1ccc(-n2sc(=O)n(C)c2=O)cc1`, the Ratio IC50 in data set [1] stood at 445.

With `COc1ccc(-n2sc(=O)n(Cc3ccccc3)c2=O)cc1`, the Ratio IC50 in data set [1] was 515.

For the molecule `COc1ccc(-n2sc(=O)n(Cc3ccc(F)cc3)c2=O)cc1`, in data set [1], the Ratio IC50 came to 1050.

In the case of `O=c1sn(-c2cccc(Cl)c2)c(=O)n1Cc1ccc(F)cc1`, the Ratio IC50 in data set [1] was found to be 245.

For the molecule `O=c1sn(-c2cccc(C(F)(F)F)c2)c(=O)n1Cc1ccc(F)cc1`, in data set [1], the Ratio IC50 was determined as 204.

Turning to `O=c1sn(-c2cccc(Cl)c2)c(=O)n1Cc1ccccc1`, the Ratio IC50 in data set [1] was found to be 335.

`CCCCn1c(=O)sn(-c2ccc(C)cc2)c1=O`: the Ratio IC50 in data set [1] was found to be 483.

With `Cn1c(=O)sn(C(C)(C)C)c1=O`, the Ratio IC50 in data set [1] turned out to be 2020. Also, in data set [2], the solubility entry was “soluble”.

For the molecule `O=c1sn(-c2ccc(Cl)c(Cl)c2)c(=O)n1Cc1ccc(F)cc1`, in data set [1], the Ratio IC50 was 481.

Consider `O=c1sn(-c2ccc(Cl)cc2)c(=O)n1Cc1ccc(F)cc1`, for which the Ratio IC50 in data set [1] was 564.

`CCn1sc(=O)n(CC(C)C)c1=O`: the Ratio IC50 in data set [1] came to 2680. Also, the solubility result in data set [2] was “soluble”.

For `Cc1ccc(Cn2c(=O)sn(-c3ccc(C)cc3)c2=O)cc1`, in data set [1], the Ratio IC50 turned out to be 1340.

Turning to `CCn1sc(=O)n(CCOC)c1=O`, the Ratio IC50 in data set [1] is 665. Also, in data set [3], the outcome was inactive.

`O=c1sn(-c2ccc(Cl)c(Cl)c2)c(=O)n1Cc1ccccc1`: the Ratio IC50 in data set [1] was determined as 149.

Regarding `Cc1ccc(-n2sc(=O)n(Cc3ccc(F)cc3)c2=O)cc1`, the pIC50 in data set [4] is 7.52; in data set [5] it was 4.96. In data set [1], the Ratio IC50 is 366. Moreover, the outcome in data set [3] was Active.

`Cc1ccc(CN2C(=O)CN(c3ccc(C)cc3)C2=O)cc1`: the pIC50 in data set [4] and in data set [5] was < 4.00 each time.

Regarding `CCCCn1c(=O)sn(C(C)(C)C)c1=O`, the Ratio IC50 in data set [1] is 2220. Further, in data set [2], the solubility result is “soluble”.

Consider `CC(C)Cn1c(=O)sn(C(C)(C)C)c1=O`, for which the Ratio IC50 in data set [1] was found to be 6660. In data set [2], the solubility result is “soluble”.

On to `Cc1ccc(-n2sc(=O)n(Cc3cccc(Cl)c3)c2=O)cc1`, for which the Ratio IC50 in data set [1] was 1000.

For the molecule `CCn1sc(=O)n(C)c1=O`, in data set [1], the Ratio IC50 turned out to be 1660. Also, in data set [2], the solubility entry was “soluble”.

For `Cc1cccc(-n2sc(=O)n(Cc3ccccc3)c2=O)c1`, the Ratio IC50 in data set [1] came to 558.

As for `Cc1ccc(-n2sc(=O)n(Cc3ccc(Cl)c(Cl)c3)c2=O)cc1`, in data set [1], the Ratio IC50 turned out to be 460.

As for `CCCCn1sc(=O)n(Cc2ccc(F)cc2)c1=O`, the Ratio IC50 in data set [1] came to 2020.

Turning to `CCCCn1sc(=O)n(CC(C)C)c1=O`, the Ratio IC50 in data set [1] was determined as 2540. In addition, the solubility entry in data set [2] was “soluble”.

With `Cc1ccc(Cn2sc(=O)n(Cc3ccccc3)c2=O)cc1`, the Ratio IC50 in data set [1] stood at 2840.

Regarding `CCCCn1c(=O)sn(CC)c1=O`, in data set [3], the outcome was inactive. Moreover, the solubility entry in data set [2] is “soluble”.

For `O=c1sn(-c2ccccc2)c(=O)n1Cc1ccccc1`, in data set [1], the Ratio IC50 worked out at 239.

For `Cc1cccc(-n2sc(=O)n(Cc3ccc(F)cc3)c2=O)c1`, in data set [1], the Ratio IC50 was determined as 59.

In data set [4], `COc1ccc(Cn2c(=O)sn(-c3ccc(C)cc3)c2=O)cc1` showed a pIC50 of 6.75. In data set [1], the Ratio IC50 is 1780.

`Cc1ccc(-n2sc(=O)n(Cc3ccccc3)c2=O)cc1`: the Ratio IC50 in data set [1] was found to be 519.

For the molecule `O=c1sn(-c2cccc(C(F)(F)F)c2)c(=O)n1Cc1ccccc1`, the Ratio IC50 in data set [1] turned out to be 286.

As for `Cc1ccc(-n2sc(=O)n(Cc3cccc(C)c3)c2=O)cc1`, the Ratio IC50 in data set [1] is 679.

For the molecule `CCCCn1sc(=O)n(C)c1=O`, in data set [1], the Ratio IC50 turned out to be 1210. In addition, in data set [2], the solubility entry is “soluble”.

As to `CCCCn1sc(=O)n(CCCC)c1=O`, in data set [1], the Ratio IC50 amounted to 4110. In data set [2], the solubility entry is recorded as “soluble”.

As for `Cc1ccc(-n2sc(=O)n(CC(C)C)c2=O)cc1`, in data set [1], the Ratio IC50 stood at 550.

On to `O=c1sn(-c2ccccc2)c(=O)n1Cc1ccc(F)cc1`, for which, in data set [1], the Ratio IC50 was determined as 380.

As to `Cc1ccc(-n2sc(=O)n(Cc3ccc(Cl)cc3)c2=O)cc1`, in data set [1], the Ratio IC50 was 2170.

On to `Cc1ccc(Cn2sc(=O)n(Cc3ccc(F)cc3)c2=O)cc1`, for which the Ratio IC50 in data set [1] was 3090.

`O=c1sn(-c2ccc(Cl)cc2)c(=O)n1Cc1ccccc1`: the Ratio IC50 in data set [1] amounted to 183.

For the molecule `CCn1sc(=O)n(Cc2ccc(F)cc2)c1=O`, the Ratio IC50 in data set [1] turned out to be 842.
